Key:
[1] = cited from earlier work
[2] = tested on: human kidney proximal tubular HK-2 cells; conditions: identical dose of 0.75 mM; cited from earlier work
[3] = physiologically-based PK model; cited from earlier work
[4] = Kidney PK of CMS/CMS-E2 and formed colistin/colistin B; format: in vivo, rats; conditions: for Cmax CMS/CMS-E2 in kidneys: mean ± SD, SD
Method in brief: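 Male Sprague-Dawley rats (300 ± 15 g) got one i.p. dose in saline. At each sampling time rats were anaesthetised with tiletamine-zolazepam (40 mg/kg) and killed, and the left kidney was frozen at −70 °C. Kidney cortex was homogenised in saline (1:10 m/v, 1% BSA). Samples went through WCX solid-phase extraction with polymyxin B1 internal standard, then LC-MS/MS. Prodrug was calculated as total (after […] sulfuric acid hydrolysis) minus free colistin/colistin B. Parameters came from non-compartmental analysis.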

[5] = PK-TD model, PK component; format: in vivo; conditions: rats, single i.p. CMS 10 mg/kg CBA, one-compartment PK-TD model, mean ± SD
Method in brief: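 Plasma prodrug and formed colistin/colistin B concentrations after i.p. dosing were fitted by a compartmental model. The final model used one compartment each for prodrug and formed drug, a conversion rate constant, and linear first-order total clearance from both. Fit was judged by R², AIC, BIC and visual inspection. Estimates are mean ± SD.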

rats [6] = assay: Renal histological examination; format: in vivo; conditions: rat kidney; for histological lesions during the first 2 h: PAS stain; for maximal SQS: mean ± SD, SD
rats [7] = assay: Kidney injury biomarkers: plasma CR and BUN; format: in vivo; conditions: rat plasma, mean ± SD
Method in brief: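 Rats (male Sprague-Dawley) received one i.p. injection in saline, with a saline control group. Plasma came from serial heparinised jugular-vein samples, plus blood taken at sacrifice in a second cohort. Creatinine and blood urea nitrogen were measured on an automatic biochemical analyser. Peak levels and times to peak were taken from the time profiles and given as mean ± SD.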

[8] = Plasma PK of CMS/CMS-E2 and formed colistin/colistin B; format: in vivo, rats; conditions: rat plasma, LC-MS/MS, NCA, mean ± SD
Method in brief: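 Male Sprague-Dawley rats were dosed once i.p. in saline, and serial jugular-vein blood was taken before and after dosing. Blood was heparinised (1%), spun at 4,982 × g for 10 min at 4 °C, and plasma stored at −70 °C. Plasma (40 µL) went through WCX solid-phase extraction with polymyxin B1 internal standard, then LC-MS/MS. Prodrug was total (acid-hydrolysed) minus free analyte. […] Values are mean ± SD, compared by Wilcoxon rank sum.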

rats [9] = assay: PK-TD model, TD component; format: in vivo; conditions: i.p., mean ± SD
Method in brief: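 Plasma creatinine and BUN time courses were linked to plasma colistin/colistin B through an indirect hypothetical effect compartment. K_e is the rate constant from the central to the effect compartment. The effect was linear: E = E₀ + S·C_e, with E₀ the pre-dose baseline. T_lag was calculated as 1/K_e. Fit was judged by R², AIC, BIC and visual inspection. Parameters are mean ± SD.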

patients = conditions: meta-analyses; cited from earlier work
[10] = rats; CMS and formed colistin; cited from earlier work
rats [11] = assay: Maximal tolerability dose; format: in vivo; conditions: intraperitoneal
[12] = rat kidney cortex, single i.p. CMS or CMS-E2 20 mg/kg CBA, LC-MS/MS, NCA
[13] = single i.p. CMS or CMS-E2 20 mg/kg CBA

For colistin A, the plasma protein binding [1] is given as 56.6 ± 9.25% and the “apoptotic effect relative to colistin B” value [2] is given as “three times”.

In the case of colistin methanesulphonate [CMS], the “renal CMS conversion” value [3] is listed as < 1%, the “Tmax CMS/CMS-E2 in kidneys” value ([4]; rat kidney cortex, single i.p. CMS 10 mg/kg CBA, LC-MS/MS, NCA) is listed as 2 h and the “Cmax CMS/CMS-E2 in kidneys” value ([4]; rat kidney cortex, single i.p. CMS 10 mg/kg CBA, LC-MS/MS) is listed as 64.2 ± 38.1 µg/g. For the same substance, the “AUC0-inf CMS/CMS-E2 in kidneys” value [4, 12] was 1620 µg·h/g, the “Tmax CMS/CMS-E2 in kidneys” value [4, 12] was 4 h and the “t1/2 CMS/CMS-E2 in kidneys” value [4, 12] was 1.03 h. The “Cmax CMS/CMS-E2 in kidneys” value ([4]; rat kidney cortex, single i.p. CMS or CMS-E2 20 mg/kg CBA, LC-MS/MS) was 281 ± 92.8 µg/g, the “CMS concentration in renal tissue at 6, 8 h” value ([4]; rat kidney, single i.p. CMS 10 mg/kg CBA, LC-MS/MS) was “below the lower limit” and the “CMS concentration in renal tissue at 24 h” value ([4]; rat kidney, single i.p. CMS 20 mg/kg CBA, LC-MS/MS) was “below the lower limit”. The “Kidney/plasma ratio of Cmax, CMS/CMS-E2” value ([4]; rats, single i.p. CMS or CMS-E2 20 mg/kg CBA) was 7.11, the “CLCMS/CMS-E2 (total body clearance)” value [5] was 5.14 ± 0.196 mL/min/kg and the “Ka CMS/CMS-E2 (absorption rate)” value [5] was 2.02 ± 0.260 h⁻¹. The “V (volume of distribution)” value [5] was 0.194 ± 0.0128 L/kg, the “histological lesions during the first 2 h” value (rats [6]; single i.p. CMS 10 mg/kg CBA) was “No obvious histological lesion” and the “histological lesions during the first 2 h” value (rats [6]; [13]) was “No obvious histological lesion”. The “recovery of histological damage at 8 h” value (rats [6]; single i.p. CMS 10 mg/kg CBA) was “most of the damage was completely recovered”, the “maximal SQS” value (rats [6]; single i.p. CMS 10 mg/kg CBA) was 2.00 ± 0.00 and the “recovery of histological damage at 24 h” value (rats [6]; single i.p. CMS 20 mg/kg CBA) was “all damage was completely recovered”. For the same substance, the “maximal SQS” value (rats [6]; [13]) was 3.00 ± 0.00, the “peak BUN level” value (rats [7]; single i.p. CMS 10 mg/kg CBA) was 8.09 ± 1.66 mmol/L and the “peak CR level” value (rats [7]; single i.p. CMS 10 mg/kg CBA) was 31.3 ± 5.41 µmol/L. For the same substance, the “time of peak BUN” value (rats [7]; single i.p. CMS 10 mg/kg CBA) was 5.00 ± 0.00 h, the “time of peak CR level” value (rats [7]; single i.p. CMS 10 mg/kg CBA) was 2.67 ± 1.70 h and the “peak BUN level” value (rats [7]; [13]) was 17.8 ± 3.83 mmol/L. The “peak CR level” value (rats [7]; [13]) was 93.1 ± 29.8 µmol/L, the “time of peak BUN” value (rats [7]; [13]) was 7.82 ± 1.34 h and the “time of peak CR level” value (rats [7]; [13]) was 5.36 ± 1.30 h. The “AUC0-inf CMS/CMS-E2 in plasma” value ([8]; single i.p. CMS 10 mg/kg CBA) was 30700 ± 763 ng·h/mL, the “CL/F CMS/CMS-E2” value ([8]; single i.p. CMS 10 mg/kg CBA) was 5.42 ± 0.132 mL/min/kg and the “Cmax CMS/CMS-E2 in plasma” value ([8]; single i.p. CMS 10 mg/kg CBA) was 21400 ± 727 ng/mL. The “Tmax CMS/CMS-E2 in plasma” value ([8]; single i.p. CMS 10 mg/kg CBA) was 0.333 ± 0.118 h, the “Vd/F CMS/CMS-E2” value ([8]; single i.p. CMS 10 mg/kg CBA) was 0.213 ± 0.0362 L/kg and the “t1/2 CMS/CMS-E2 in plasma” value ([8]; single i.p. CMS 10 mg/kg CBA) was 0.453 ± 0.068 h. The “AUC0-inf CMS/CMS-E2 in plasma” value [8, 13] was 149000 ± 69600 ng·h/mL, the “CL/F CMS/CMS-E2” value [8, 13] was 2.99 ± 2.02 mL/min/kg and the “Cmax CMS/CMS-E2 in plasma” value [8, 13] was 39500 ± 13700 ng/mL. The “Tmax CMS/CMS-E2 in plasma” value [8, 13] was 1.30 ± 0.458 h, the “Vd/F CMS/CMS-E2” value [8, 13] was 0.266 ± 0.0816 L/kg and the “t1/2 CMS/CMS-E2 in plasma” value [8, 13] was 1.27 ± 0.557 h. For the same substance, the “S (slope between colistin/colistin B concentration in effect compartment and CR)” value (rats [9]; E = E0 + S·Ce) was 20.9 ± 9.13 mmol/g, the “Ke (rate from colistin/colistin B central compartment to effect compartment), BUN” value (rats [9]; indirect link PK-TD model, effect = BUN) was 0.157 ± 0.100 h⁻¹ and the “Ke (rate from colistin/colistin B central compartment to effect compartment), CR” value (rats [9]; indirect link PK-TD model, effect = plasma CR) was 0.833 ± 0.555 h⁻¹. For the same substance, the “Tlag (lag time), BUN” value (rats [9]; reciprocal of Ke, effect = BUN) was 8.45 ± 4.08 h, the “Tlag (lag time), CR” value (rats [9]; reciprocal of Ke, effect = plasma CR) was 1.73 ± 1.22 h and the “incidence of CMS-associated nephrotoxicity” value (patients) was “up to 48%”. The “t1/2 in prior reports” value [10] was 0.333 to 0.667 h and the maximal tolerability dose (rats [11]) was 20 mg/kg CBA.

From article PMC12065821 (Scientific Reports, 2025)
